Results from ChEMBL document CHEMBL3877293, “Synthesis and Antineoplastic Evaluation of Novel Unsymmetrical 1,3,4-Oxadiazoles” (J Med Chem, 2016).
Active and inactive are the calls of the source. The calls are words filed in the database; no cut-off is given here.

Legend:
[1] = Antiproliferative activity against human MCF7 cells after 72 hrs by XTT assay; format: functional, cell-based; settings: MCF7, 72 h
How it was run: (§1)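 Cells plated at 1500–2000 per well by doubling time, treated after 24 h with a concentration series in six triplicate wells, and incubated 72 h without a medium change. XTT reagent was then added for 4 h at 37 °C and absorbance read at 490 nm. IC50 is the concentration halving absorbance versus untreated cells. Experiments run in triplicate.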

[2] = Antiproliferative activity against human T98G cells after 72 hrs by XTT assay; format: functional, cell-based; how it was run: as §1
[3] = Antiproliferative activity against human SK-N-AS cells after 72 hrs by XTT assay; format: functional, cell-based; how it was run: as §1
[4] = Antiproliferative activity against human LAN1 cells after 72 hrs by XTT assay; format: functional, cell-based; settings: LAN1, 72 h; how it was run: as §1
[5] = Cytotoxicity against human HeLa cells assessed as inhibition of colony formation at 0.03 uM after 2 weeks by crystal violet staining based assay relative to control; format: functional; settings: 336 h
How it was run: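 HeLa seeded at 100-200 cells/well in six-well plates and treated with 0.3 or 0.03 μM compound (DMSO control). Medium with compound changed every 3 days for about two weeks, until control colonies were visible. Colonies fixed and stained with 6.0% glutaraldehyde/0.5% crystal violet for 30 min, then counted against control. Done in triplicate.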

[6] = Cell cycle arrest in human MCF7 cells assessed as S phase accumulation at 1 uM after 24 hrs by propidium iodide staining based flow cytometry (reference value: 21.7 +/- 1.42%); format: functional
[7] = Cell cycle arrest in human MCF7 cells assessed as G1 phase accumulation at 1 uM after 144 hrs by propidium iodide staining based flow cytometry (reference value: 65.9%); format: functional
[8] = Cell cycle arrest in human NCI-H1299 cells assessed as G2/M phase accumulation at 1 uM after 48 hrs by propidium iodide staining based flow cytometry (reference value: 11.8%); format: functional
[9] = Cell cycle arrest in human SH-SY5Y cells assessed as G1 phase accumulation at 1 uM after 24 hrs by propidium iodide staining based flow cytometry (reference value: 59.6 +/- 1.94%); format: functional
[10] = Cell cycle arrest in human SK-N-AS cells assessed as S phase accumulation at 1 uM after 24 hrs by propidium iodide staining based flow cytometry (reference value: 21.3 +/- 1.14%); format: functional
[11] = Cell cycle arrest in human A549 cells assessed as G1 phase accumulation at 1 uM after 24 hrs by propidium iodide staining based flow cytometry (reference value: 65.4 +/- 1.84%); format: functional
[12] = Cell cycle arrest in human A549 cells assessed as G2/M phase accumulation at 1 uM after 24 hrs by propidium iodide staining based flow cytometry (reference value: 27 +/- 1.32%); format: functional
[13] = Cell cycle arrest in human Kelly cells assessed as S phase accumulation at 1 uM after 24 hrs by propidium iodide staining based flow cytometry (reference value: 16.1 +/- 1.28%); format: functional
[14] = Cell cycle arrest in human LAN1 cells assessed as G1 phase accumulation at 1 uM after 24 hrs by propidium iodide staining based flow cytometry (reference value: 60.3 +/- 1.82%); format: functional
[15] = Cell cycle arrest in human LAN1 cells assessed as G2/M phase accumulation at 1 uM after 24 hrs by propidium iodide staining based flow cytometry (reference value: 26.2 +/- 1.92%); format: functional
[16] = Cell cycle arrest in human PC3 cells assessed as G2/M phase accumulation at 1 uM after 24 hrs by propidium iodide staining based flow cytometry (reference value: 26.8 +/- 1.69%); format: functional; settings: PC-3
[17] = Cell cycle arrest in human MCF7 cells assessed as G2/M phase accumulation at 1 uM treated for 24 hrs followed by compound washout measured after 24 hrs by propidium iodide staining based flow cytometry (reference value: 26.4%); format: functional
[18] = Cell cycle arrest in human NB1 hTERT cells assessed as G2/M phase accumulation at 1 uM after 24 hrs by propidium iodide staining based flow cytometry (reference value: 35.7%); format: functional
[19] = Cell cycle arrest in human NB1 hTERT cells assessed as S phase accumulation at 1 uM after 48 hrs by propidium iodide staining based flow cytometry (reference value: 10.3%); format: functional
[20] = Cell cycle arrest in human NB1 hTERT cells assessed as G1 phase accumulation at 1 uM after 72 hrs by propidium iodide staining based flow cytometry (reference value: 72.5%); format: functional
SH-SY5Y = assay: Disruption of beta-tubulin network in human SH-SY5Y cells assessed as shorter microtubule bundles around nuclei at 1 uM after 24 hrs by DAPI staining based immunofluorescence microscopic analysis; format: cell-based
How it was run: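 Cells seeded on glass coverslips (1 x 10^5/well), treated 24 h, fixed in 4% paraformaldehyde 15 min, permeabilized with 0.5% Triton X-100, blocked in 5% BSA/PBS, stained overnight at 4 °C with anti-β-tubulin (1:200) then fluorescent secondary antibody; nuclei counterstained with DAPI; microtubule organization and nuclear morphology examined by fluorescence microscopy.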

A549 = assay: Induction of apoptosis in human A549 cells assessed as live cells at 5 uM after 72 hrs by Annexin-V FITC/propidium iodide staining based flow cytometry (reference value: 91.9%); format: functional
[21] = Induction of apoptosis in human NB-1 cells assessed as late apoptotic cells at 5 uM after 72 hrs by Annexin-V FITC/propidium iodide staining based flow cytometry (reference value: 3.3%); format: cell-based; settings: nb1, 72 h
[22] = Induction of apoptosis in human NB-1 cells assessed as necrotic cells at 5 uM after 72 hrs by Annexin-V FITC/propidium iodide staining based flow cytometry (reference value: 0.2%); format: cell-based; settings: nb1, 72 h
[23] = Antiproliferative activity against human IBR3G cells after 72 hrs by XTT assay; format: cell-based; how it was run: as §1
[24] = Antiproliferative activity against human IBR3-G SV40 cells after 72 hrs by XTT assay; format: functional, cell-based; settings: IBR3-G SV40, 72 h; how it was run: as §1
[25] = Cell cycle arrest in human NCI-H1299 cells assessed as sub G1 phase accumulation at 1 uM after 48 hrs by propidium iodide staining based flow cytometry relative to control; format: functional
[26] = Cell cycle arrest in human NB1 hTERT cells assessed as sub G1 phase accumulation at 1 uM after 48 hrs by propidium iodide staining based flow cytometry relative to control; format: functional

Cc1[nH]c2c(c1-c1nnc(-c3ccccc3)o1)Cc1ccccc1-2
IC50 [1]: 1700 nM
IC50 [2]: 60 nM
IC50 [3]: 190 nM
IC50 [4]: 380 nM
inhibition at 0.03 µM [5]: ≤ 50%
Activity [6]: 6.3 to 10.4%
Activity [7]: 14.5%
Activity [8]: 42.9%
Activity [9]: 24.8%
Activity [10]: 9.9%
Activity [11]: 11.4%
Activity [12]: 65.3%
Activity [13]: 9.7%
Activity [14]: 11.8%
Activity [15]: 82.6%
Activity [16]: 72%
Activity [17]: 31.7%
Activity [18]: 28.9%
Activity [19]: 10.9%
Activity [20]: 45.6%
Activity (SH-SY5Y): Active
Activity (A549): 42.7%
Activity [21]: 8.3%
Activity [22]: 0.8%
IC50 [23]: 770 nM
IC50 [24]: 210 nM
Activity [25]: 13.4%
Activity [26]: 24.9%
